# Compound activity as filed in PubChem.
# Only some compounds are listed: those with a hit (about 3.1% of all), similar ones and a draw of the others.
# CHO parental Ca: ATP-evoked calcium signal inhibitors, parental CHO, primary screen, counter-screen for OX1R antagonist project, cell-based, fluorescence, Fluo-8 calcium dye; parental CHO-K1, ATP-induced calcium, Fluo-8 fluorescence; inhibition, % at 5.6 µM; hit rate 0.63% among 330,000; AID 463079, 2010;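 active = inhibition above that plate's mean sample inhibition plus 3 SD, cut at about 26% in these data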;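 also: 0% = ATP-challenged DMSO wells and 100% = DMSO wells without ATP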
#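 Test system: untransfected parental CHO cell line. Compound: one dose, 5.6 µM nominal. Detection: intracellular calcium via Fluo-8 no-wash fluorescent dye. Measure: % inhibition. Benchmarks: ATP-challenged DMSO wells low, unchallenged DMSO wells high.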
# GPR7 antagonist: GPR7 receptor antagonists, primary screen, cell-based, fluorescence, single concentration. Neuropeptides B/W receptor type 1 (Homo sapiens), P48145. GPR7-expressing cells, fluorescence antagonist assay. inhibition, % at 4.4 µM. hit rate 1.1% among 290,000. AID 1861, 2009; in the data active = inhibition above about 16%, passing the limit was not always enough;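 also: cells stimulated with the agonist NPW; 0% = agonist with vehicle and 100% = vehicle without agonist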
# Target sequence (P48145 whole entry, looked up): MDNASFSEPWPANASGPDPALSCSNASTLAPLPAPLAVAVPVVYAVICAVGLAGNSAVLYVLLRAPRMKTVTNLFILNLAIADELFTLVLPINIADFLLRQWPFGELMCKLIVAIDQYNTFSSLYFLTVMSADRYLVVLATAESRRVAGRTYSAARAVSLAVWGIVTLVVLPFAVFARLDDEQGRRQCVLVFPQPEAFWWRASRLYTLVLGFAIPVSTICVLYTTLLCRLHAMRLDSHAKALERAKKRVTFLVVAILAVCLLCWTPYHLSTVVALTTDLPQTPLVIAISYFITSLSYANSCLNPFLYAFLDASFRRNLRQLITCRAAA
# OX1R antag-1: OX1R (HCRTR1) antagonists, primary screen, fluorescence, CHO/OX1R cells, Fluo-8 calcium, orexin A; Fluo-8 calcium fluorescence; inhibition, % at 5 µM; hit rate 0.43% among 330,000;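 active = inhibition above its plate's threshold, mean inhibition of all tested compounds on the plate plus 3 SD, cut at about 37% in these data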;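 also: 0% = orexin A challenge wells and 100% = SB-334867-A antagonist wells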
# GalR3 antag: GalR3 antagonists in HEK293 cells, primary screen, cell-based, fluorescence readout. Galanin receptor type 3 (Homo sapiens), O60755. HEK293 GalR3-CNG cAMP membrane potential fluorescence; galR3 body fused to GalR1 C-terminus. inhibition, % at 3 µM. hit rate 0.44% among 360,000. AID 651719, 2012;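 active = inhibition above the screen-wide average plus 3 SD, cut at about 13% in these data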;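 also: forskolin and galanin both at EC90 stimulate the cells; cAMP rise reported by CNG channel membrane potential dye signal; 0% = forskolin plus galanin with DMSO and 100% = forskolin alone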
# OX1R antag-2: antagonists of human orexin 1 receptor (OX1R). Orexin/Hypocretin receptor type 1 (Homo sapiens), O43613. OX1R-expressing cells, FRET antagonist read-out. inhibition, % at 6.6 µM. hit rate 1.8% among 330,000; in the data active = inhibition mostly above about 38%, no sharp cut-off; inactive = mostly below about 40%;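 also: 0% = agonist challenge alone and 100% = reference antagonist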
# The depositor's hits bear a star; · = no result shown; ! = not confirmed by another sample.
SMILES,CHO parental Ca,GPR7 antagonist,OX1R antag-1,GalR3 antag,OX1R antag-2
CC12CCC(C(=O)C1)C1(C)CCCC(=O)C21 (stereo not given),·,·,·,-5,·
COc1ccc(OCC(=O)Nc2c(C(=O)N3CCN(C)CC3)oc3ccccc23)cc1,-31,-7,-50,-7,13
O=C(NCCO)c1ccc(-c2nnc(Nc3ccc(O)cc3)c3ccccc23)cc1,-8,-7,0,-2,1
CC(C)(C)n1cnc2cc(NS(=O)(=O)c3ccc(Br)cc3)ccc21,58*,0,60*,-6,59
CCCOC(=O)c1ccc(Oc2c(-c3ccc(O)cc3O)n[nH]c2C)cc1,50*,-12,4,-2,2
Cc1ccc(NC(=O)C(C)OC(=O)c2ccc(NC(=O)CC#N)cc2)cc1S(=O)(=O)N1CCOCC1 (stereo not given),14,·,-7,2,13
COc1ccc2cc3[n+](cc2c1OC)CCc1cc2c(cc1-3)OCO2,-9,-4,-2,2,55*!
O=C(CCl)N(O)c1ccc(C=Cc2ccccc2)cc1,·,·,·,-7,·
Nn1cnnc1N/N=C/c1ccc(F)cc1,-2,-17,-3,-11,65*
COc1cc(/C=N/NC(=O)c2cc3ccccc3[nH]2)ccc1O,-7,10,16,-4,46*
CC1=NN(C(=O)Cc2ccc([N+](=O)[O-])cc2)C(O)(c2ccccc2)C1 (stereo not given),-9,-3,-7,-4,37
Cc1ccc2nc(-c3ccc(NC(=S)NC4CC(C)(C)NC(C)(C)C4)cc3)sc2c1,9,52*,11,-9,9
CC(C)(C)NC(=O)/C(=C/c1ccco1)c1ccccc1,-12,2,-16,1,10
CC12CCC(C(=O)NCCCN3CCOCC3)(OC1=O)C2(C)C (stereo not given),-3,-1,-13,-2,7
Clc1ccc(-c2nnc(CSc3nnc(-c4cccs4)n3Cc3ccccc3)o2)cc1,23,20,4,3,47*
CCc1nnc(N/N=C/c2ccccc2F)n1N,6,-8,6,-1,74*
COCCNC(=O)c1ccc2c(c1)S(=O)(=O)c1cc(Cl)ccc1C2=O,-21,·,-11,0,42*
C[C@H](NC(=O)N1CCn2c1nc1ccccc12)C(=O)N1CCCCC1,-5,5,-1,0,2
C(=N\Nc1nc2ccccc2s1)/c1ccccn1,6,-3,-3,-7,60*
Cc1cccn2c(=O)c3cc(C(=O)NCCc4ccccc4)c(=N)n(CCCn4ccnc4)c3nc12,-16,-5,-35,-1,59*
Cc1c(NC(=O)c2ccc(=O)oc2)c(=O)n(-c2ccccc2)n1C,-5,-14,-11,1,76*
COc1ccc(C(=O)N2CCC(c3ccccc3)CC2)c(OC)c1OC,-15,20*,-11,1,27
NC(=O)c1ncn([C@@H]2O[C@H](C(=O)N[C@H](Cc3c[nH]c4ccccc34)C(=O)O)[C@@H](O)[C@H]2O)n1,·,·,·,-6,·
CCSC1=NCCN1C(=O)c1ccc(S(=O)(=O)N(C)C)cc1,-8,-17,-8,-6,11
O=C(Nc1ncc(S(=O)(=O)c2ccc([N+](=O)[O-])cc2)s1)c1ccccc1F,39*,-2,54*,-5,31
SMILES,CHO parental Ca,GPR7 antagonist,OX1R antag-1,GalR3 antag,OX1R antag-2
C[C@@H](C(=O)Nc1ccc2ccccc2c1)[C@H]1C[C@]1(C)[C@H](NC(=O)c1cnccn1)c1ccccc1,-28,0,27,-4,69*
O=C(COC(=O)c1ccc2c(c1)OCCO2)NC1CCCCC1,-3,·,-8,-4,-3
Cc1ccc(-n2nc(C)c(NC(=O)COC(=O)c3ccccc3NCCO)c2C)cc1,-15,·,-29,0,7
Cc1nc2ccc(NC(=O)c3ccc(S(=O)(=O)N(C)C)cc3)cc2s1,-4,-17,-15,-2,4
N#CC(C#N)=C1C=CC=CN1/C(=C\c1ccco1)C(=O)c1ccccc1,32,39*,6,8,51
O=C1N/C(=C/c2ccc(N3CCCC3)cc2)C(=O)N1c1ccccc1,-4,4,-9,-2,23
O=C1c2ccccc2-n2c1nc1ccccc1c2=O,0,-12,13,-7,54*
